# Experimental data pooled from the literature.
Compound,host,matrix,route,dose,setting,Tmax
Cc1cc(Nc2ccc3ccccc3c2)n2ncnc2n1,male Swiss mouse,plasma,oral,50 mg/kg,single dose,30 min
Cc1cc(NC(=O)c2cccc3cc(-c4cccc5[nH]nc(N)c45)ccc23)ccc1F,male CD-1 mouse,brain,oral,10 mg/kg,,120 min
CC1(C)CC[C@]2(C(=O)O)CC[C@]3(C)C(=CC[C@@H]4[C@@]5(C)C[C@@H](O)[C@H](OC(=O)/C=C/c6ccc(O)cc6)C(C)(C)[C@@H]5CC[C@]43C)[C@@H]2C1 (relative stereo),mouse,plasma,intraperitoneal,85 µmol/kg,single dose,30 min
NC(=O)c1cc(Oc2ccc(NC(=O)Nc3ccc(Cl)c(C(F)(F)F)c3)c(F)c2)cc[n+]1[O-],mouse,plasma,oral,10 mg/kg,single dose,450 min
CCc1ccc(Cc2cc([C@@H]3O[C@H](CO)[C@@H](O)[C@H](O)[C@H]3O)cc3c2CCC3)cc1,male C57BL/6 mouse,plasma,oral,3 mg/kg,,30 min
CCc1cc(OC)c2nccc(N3CCc4c(cc(Cn5ccnc5)cc4-c4cn(C)nc4C(F)(F)F)C3=O)c2c1,male CD-1 mouse,plasma,oral,150 mg/kg,,30 min
O=C(c1cc2cc(F)ccc2[nH]1)c1c[nH]c2c(F)cccc12,female mouse,plasma,intraperitoneal,6 mg/kg,,~15 min
CNC(=O)[C@H](Cc1c[nH]cn1)NC(=O)CN(CCCc1ccccc1)CC(=O)OC,male C57BL/6 mouse,plasma,intraperitoneal,30 mg/kg,,10 min
OC[C@H]1O[C@@H](c2ccc(Cl)c(Cc3ccc(O[C@H]4CCOC4)cc3)c2)[C@H](O)[C@@H](O)[C@@H]1O,CD-1 mouse,plasma,intravenous,5 mg/kg,,4.8 min
Cc1cc(C)cc(NC(=O)c2cnn(-c3ccc(C(C)C)cc3)c2C2CCNCC2)c1,SCID mouse,plasma,oral,50 mg/kg,single dose,~300 min
CC(C)(C)c1ccc(O)c(CN(Cc2cc(C(C)(C)C)ccc2O)C2CCC(NC(N)=O)CC2)c1 (centres unmarked),male C57BL/6 mouse,plasma,intraperitoneal,25 mg/kg,single dose,15 min
COc1ccc2nccc(N3CCc4c(cc(Cn5ccnc5)cc4-c4cn(C)nc4C(F)(F)F)C3=O)c2c1,male CD-1 mouse,plasma,oral,10 mg/kg,,42 min
COc1ccc(CNc2c3c(nc4ccc(C#N)cc24)CCN(C(C)=O)C3)cc1Cl,mouse,plasma,intraperitoneal,25 mg/kg,,15 min
COc1cc(OC)c2nccc(N3CCc4c(cc(Cn5ccnc5)cc4-c4cn(C)nc4C(F)(F)F)C3=O)c2c1,male CD-1 mouse,plasma,oral,50 mg/kg,,42 min
CN1CCC[C@H](CN2c3ccccc3Sc3ccccc32)C1.Cl,mouse,plasma,oral,64 mg/kg,single dose,120 min
Cc1ccc2cncc(N3CCc4c(cc(Cn5ccnc5)cc4-c4cn(C)nc4C(F)(F)F)C3=O)c2c1,male CD-1 mouse,plasma,oral,50 mg/kg,,78 min
CNCCN(C)c1cc(C#N)cc(CCc2cc(C)cc(N)n2)c1,male BALB/c mouse,plasma,oral,10 mg/kg,,15 min
COc1ccc2c3c1O[C@H]1C[C@@H](OC(=O)c4ccccc4)C=C[C@@]31CCN(C)C2,mouse,blood,intravenous,3 mg/kg,,3 min
CCCc1c(C2CCCCN2CCN2CCOCC2)[nH]c2cc(OC(F)(F)F)ccc12 (centres unmarked),male mouse,plasma,oral,30 mg/kg,,60 min
CC(C)(Nc1nc(-c2ccccn2)nc2ccccc12)c1ccccn1,female BALB/c mouse,plasma,oral,50 mg/kg,,342 min
Cc1ccc(NC(=O)c2ccc(CN3CCN(C)CC3)cc2)cc1Nc1nccc(-c2cncc(-c3oncc3C)c2)n1,male C57BL/6 mouse,plasma,oral,100 mg/kg/day,,240 min
CCc1cc(C(=O)NC)c2nccc(N3CCc4c(cc(Cn5ccnc5)cc4-c4cn(C)nc4C(F)(F)F)C3=O)c2c1,male CD-1 mouse,plasma,oral,50 mg/kg,,48 min
[Cl-].c1csc([I+]c2cccs2)c1,mouse,plasma,intraperitoneal,,,≤ 1 min
COc1nc(-c2cc(C)c(N[C@@H](C)c3cc(F)cc(F)c3)nn2)ccc1-n1cnc(C)c1,male CD-1 mouse,plasma,oral,5 mg/kg,single dose,60 min
CC(C)c1cnn2c(NCc3ccccc3)cc(NC[C@H]3CCNC[C@@H]3O)nc12,female nude mouse,tumour,oral,100 mg/kg,tumour-bearing,360 min
COc1cc(C(=O)N2CCC(N3CCN(C)CC3)CC2)ccc1Nc1ncc2c(n1)N(C)c1ccccc1C(=O)N2C,mouse,plasma,oral,10 mg/kg,,60 min
CNC(=O)[C@H](Cc1c[nH]cn1)NC(=O)CN(CCCc1ccccc1)CC(=O)O,male C57BL/6 mouse,plasma,intraperitoneal,30 mg/kg,,10 min
CS(=O)(=O)CCNCc1ccc(-c2ccc3ncnc(Nc4ccc(OCc5cccc(F)c5)c(Cl)c4)c3c2)o1,nude mouse,plasma,oral,200 mg/kg,single dose,480 min
Cc1cc(Nc2ccc(S(F)(F)(F)(F)F)cc2)n2ccnc2n1,male Swiss mouse,plasma,oral,100 mg/kg,single dose,30 min
CN1C(=O)c2ccccc2[S@+]([O-])c2ccc(C(=O)NCCc3cccs3)cc21,male C57BL/6 mouse,brain,intraperitoneal,30 mg/kg,single dose,15 min
COc1nc(-c2cc(C)c(N[C@@H](C)c3ccc(F)cc3)nn2)ccc1-n1cnc(C)c1,male CD-1 mouse,plasma,intravenous,1 mg/kg,single dose,4.98 min
CSc1cc(Oc2ccnc3[nH]c(=O)cnc23)ccc1NC(=O)Nc1cc(C(C)(C)C)nn1-c1ccccc1,BALB/c mouse,plasma,oral,10 mg/kg,,180 min
NC[C@@H]1O[C@H](O[C@H]2[C@@H](O)[C@H](O[C@@H]3[C@@H](O)[C@H](N)C[C@H](N)[C@H]3O[C@H]3O[C@H](CO)[C@@H](O)[C@H](O)[C@H]3N)O[C@@H]2CO)[C@H](N)[C@@H](O)[C@@H]1O,male BALB/c mouse,plasma,oral,500 mg/kg,,60 min
COc1ccc(C(O)COc2ccc(-c3csc(-c4ccc(OCC(O)c5ccc(OC)c(OC)c5)cc4)n3)cc2)cc1OC (centres unmarked),C57BL/6 mouse,plasma,oral,75 mg/kg,,60 min
CNC(=O)c1cc(Oc2ccc(NC(=O)Nc3ccc(Cl)c(C(F)(F)F)c3)c(F)c2)cc[n+]1[O-],mouse,plasma,oral,10 mg/kg,single dose,324 min
CC(C)(C)c1cc(NC(=O)Nc2ccc(Oc3ccnc4[nH]c(=O)cnc34)cc2F)n(-c2ccccc2)n1,BALB/c mouse,plasma,intravenous,2 mg/kg,,4.98 min
C=CC(=O)N1CC2CC(n3nc(-c4ccc(C(=O)Nc5ccccn5)cc4)c4c(N)ncnc43)CC2C1 (centres unmarked),SCID mouse,plasma,oral,0.2 mg/kg,,15 min
COc1nc(-c2cc(C)c(N[C@@H](C)c3c(F)cc(F)cc3F)nn2)ccc1-n1cnc(C)c1,male CD-1 mouse,plasma,oral,5 mg/kg,single dose,120 min
CC=Cc1ccc(O)c(OC)c1,mouse,plasma,intranasal,100 mg/kg,,5 min
Cc1c(-c2cc3ccccc3n2Cc2ccc(F)cc2)nc2cc(C(=O)N3CCC[C@@H](N)C3)ccn12,male BALB/c mouse,plasma,oral,10 mg/kg,,30 min
O=S(=O)(c1ccc(-c2ccc3nccc(Nc4ccncn4)c3c2)cc1)N1CCOCC1,female BALB/c mouse,brain,intraperitoneal,10 mg/kg,,15 min
